Measurements gathered from unrelated publications.
Lines come from different studies, so protocols differ.
Organism: Staphylococcus aureus
Effect on: microbial growth

SMILES | test | system | conditions | MIC
Cc1ccc2nc(-c3c4ccccc4cc4ccccc34)[nH]c2c1 | broth dilution | ATCC43300 MRSA | drug-resistant strain | 128 µg/mL
CO/N=C(\C(=O)N[C@@H]1C(=O)N2C(C(=O)O)=C(CSc3nc(=O)c(=O)[nH]n3C)CS[C@H]12)c1csc(N)n1 | – | USA300 | – | 64 µg/mL
COC(=O)c1cc(-c2cccc(NC(=O)Nc3ccc(Cl)cc3Cl)c2)on1 | broth dilution | ATCC29213 | – | > 64 µg/mL
CCCCCCCC/C=C\CCCCCCCCNC(=O)CP(=O)(O)O | – | ATCC33591 MRSA | drug-resistant strain | 100 µg/mL
Cc1ccc2nc(-c3ccc(F)cc3)n(Cc3ccccc3)c2c1 | broth dilution | ATCC43300 MRSA | drug-resistant strain | 64 µg/mL
CN[C@H](CC(C)C)C(=O)N[C@H]1C(=O)N[C@@H](CC(N)=O)C(=O)N[C@H]2C(=O)N[C@H]3C(=O)N[C@H](C(=O)N[C@H](C(=O)O)c4cc(O)cc(O)c4-c4cc3ccc4O)[C@H](O)c3ccc(c(Cl)c3)Oc3cc2cc(c3O[C@@H]2O[C@H](CO)[C@@H](O)[C@H](O)[C@H]2O[C@H]2C[C@](C)(N)[C@H](O)[C@H](C)O2)Oc2ccc(cc2Cl)[C@H]1O | – | ATCC33592 | drug-resistant strain | 0.39 µg/mL
Cc1ccc2nc(-c3ccc([N+](=O)[O-])cc3)[nH]c2c1 | broth dilution | ATCC43300 MRSA | drug-resistant strain | 256 µg/mL
Cc1ccc2[nH]c3c(c2c1)CCCC3NCCc1ccc(Br)cc1 (stereo not shown) | broth dilution | VISA | – | 4 µg/mL
COc1cccc(-c2nc3ccccc3[nH]2)c1 | broth dilution | ATCC43300 MRSA | drug-resistant strain | 512 µg/mL
COc1cccc(OC)c1C(=O)N[C@@H]1C(=O)N2[C@@H]1SC(C)(C)[C@@H]2C(=O)O | – | ATCCBAA1720 | drug-resistant strain, clinical isolate | > 64 µg/mL
COC(=O)c1cc(-c2cccc(NC(=O)Nc3ccccc3)c2)on1 | broth dilution | ATCC29213 | – | > 64 µg/mL
c1ccc(CCOC2CCCc3c2[nH]c2ccccc32)cc1 (stereo not shown) | broth dilution | ATCC29213 | – | > 16 µg/mL
COC(=O)c1cc(-c2cccc(NC(=O)Nc3ccc(C)c(Cl)c3)c2)on1 | broth dilution | ATCC29213 | – | > 64 µg/mL
CN[C@H](CC(C)C)C(=O)N[C@H]1C(=O)N[C@@H](CC(N)=O)C(=O)N[C@H]2C(=O)N[C@H]3C(=O)N[C@H](C(=O)N[C@H](C(=O)O)c4cc(O)cc(O)c4-c4cc3ccc4O)[C@H](O)c3ccc(c(Cl)c3)Oc3cc2cc(c3O[C@@H]2O[C@H](CO)[C@@H](O)[C@H](O)[C@H]2O[C@H]2C[C@](C)(N)[C@H](O)[C@H](C)O2)Oc2ccc(cc2Cl)[C@H]1O | – | 147 | clinical isolate | 0.59 µM
CCCCCCC#Cc1cncc(-c2nnc(SCc3cc([N+](=O)[O-])cc([N+](=O)[O-])c3)n2C)c1 | – | MRSA | drug-resistant strain | ≥ 20 µg/mL
CCCCCCCCCCCCCCCC(=O)C(F)(F)P(=O)(O)O | – | ATCC33591 MRSA | drug-resistant strain | 100 µg/mL
Oc1ccccc1-c1nc2ccccc2[nH]1 | broth dilution | ATCC43300 MRSA | drug-resistant strain | 256 µg/mL
C=C(NC(=O)C(=C)NC(=O)c1csc(C2=N[C@@H]3c4csc(n4)[C@H]4NC(=O)c5csc(n5)[C@H]([C@](C)(O)[C@@H](C)O)NC(=O)[C@H]5CSC(=N5)/C(=C/C)NC(=O)[C@H]([C@@H](C)O)NC(=O)c5csc(n5)[C@]3(CC2)NC(=O)[C@H](C)NC(=O)C(=C)NC(=O)[C@H](C)NC(=O)[C@H]([C@@H](C)CC)N[C@@H]2C=Cc3c([C@H](C)O)cc(nc3[C@H]2O)C(=O)O[C@@H]4C)n1)C(N)=O | – | MSSA | – | 0.06 µg/mL
O=C(CCCCC1CCCCC1)NP(=O)(O)O | – | ATCC33591 MRSA | drug-resistant strain | > 200 µg/mL
COc1cc(C)c(Cc2cnc(N)nc2N)cc1OC | broth dilution | – | – | ~16.6 µM
CC(=O)Nc1c2sscc-2[nH]c1=O | – | BAA1556 MRSA | drug-resistant strain | 5 µM
O=C(N[C@H](CO)[C@H](O)c1ccc([N+](=O)[O-])cc1)C(Cl)Cl | – | USA300 | – | 4 µg/mL
COC(=O)c1cc(-c2cccc(NC(=O)Nc3cccc(C#N)c3)c2)on1 | broth dilution | ATCC29213 | – | > 64 µg/mL

SMILES | test | system | conditions | MIC
CNC(=O)c1cc(Oc2ccc(NC(=O)Nc3cccc(C(F)(F)F)c3)cc2)ccn1 | – | NCTC8325 | – | > 100 µM
Cc1cc(Cl)ccc1-c1ccc(/C=C2\SC(=S)N(CC(=O)O)C2=O)o1 | broth dilution | MRSA USA300 | drug-resistant strain | 8 to 64 µg/mL
CN[C@H](CC(C)C)C(=O)N[C@H]1C(=O)N[C@@H](CC(N)=O)C(=O)N[C@H]2C(=O)N[C@H]3C(=O)N[C@H](C(=O)N[C@H](C(=O)O)c4cc(O)cc(O)c4-c4cc3ccc4O)[C@H](O)c3ccc(c(Cl)c3)Oc3cc2cc(c3O[C@@H]2O[C@H](CO)[C@@H](O)[C@H](O)[C@H]2O[C@H]2C[C@](C)(N)[C@H](O)[C@H](C)O2)Oc2ccc(cc2Cl)[C@H]1O | – | UAMS1 | – | 1 µg/mL
COC(=O)c1cc(-c2cccc(NC(=O)Nc3cc(Cl)ccc3Cl)c2)on1 | broth dilution | ATCC29213 | – | > 64 µg/mL
CN[C@@H]1[C@H](O)[C@H](NC)[C@H]2O[C@@]3(O)C(=O)C[C@@H](C)O[C@H]3O[C@@H]2[C@H]1O | broth dilution | 8325 | – | 25 µg/mL
COC(=O)c1cc(-c2cccc(NC(=O)Nc3ccc(C)cc3)c2)on1 | broth dilution | ATCC29213 | – | > 64 µg/mL
Clc1ccc(-c2nc3ccccc3[nH]2)c(Cl)c1 | broth dilution | ATCC43300 MRSA | drug-resistant strain | 256 µg/mL
CCCCCCCCCCCCCCCC(=O)NS(=O)(=O)Oc1ccc(OC)cc1 | – | ATCC33591 MRSA | drug-resistant strain | > 200 µg/mL
COC(=O)c1cc(Oc2ccc(NC(=O)Nc3ccc(Cl)c(C(F)(F)F)c3)cc2)ccn1 | – | NCTC8325 | – | 3 µM
C[C@@H](O)[C@H]1C(=O)N2C(C(=O)O)=C(S[C@@H]3CN[C@H](C(=O)N(C)C)C3)[C@H](C)[C@H]12 | – | USA300 | – | 1 µg/mL
N#CC(C#N)=Cc1ccc(O)c(O)c1 | – | NCTC8325 | – | > 30 µM
CC1(C)CC[C@]2(C(=O)O)CC[C@]3(C)C(=CC[C@@H]4[C@@]5(C)CC[C@H](O)C(C)(C)[C@@H]5CC[C@]43C)[C@@H]2C1 | – | 252 | – | 256 µg/mL
CCC(CC)c1cc(CCN2CCCN(Cc3ccc(C(F)(F)F)cc3)CC2)nc(-c2ccncc2)n1 | – | ATCCBAA41 | drug-resistant strain, clinical isolate | 6 µg/mL
Cc1ccc2nc(-c3ccncc3)[nH]c2c1 | broth dilution | ATCC43300 MRSA | drug-resistant strain | 128 µg/mL
CCCCCCCCCC(=O)N[C@@H](Cc1c[nH]c2ccccc12)C(=O)N[C@H](CC(N)=O)C(=O)N[C@@H](CC(=O)O)C(=O)N[C@@H]1C(=O)NCC(=O)N[C@@H](CCCN)C(=O)N[C@@H](CC(=O)O)C(=O)N[C@H](C)C(=O)N[C@@H](CC(=O)O)C(=O)NCC(=O)N[C@H](CO)C(=O)N[C@@H]([C@H](C)CC(=O)O)C(=O)N[C@@H](CC(=O)c2ccccc2N)C(=O)O[C@@H]1C | broth dilution | USA300 | drug-resistant strain | 0.5 µg/mL
CC(=O)O[C@H]1C[C@@]2(C)[C@@H](C[C@@H](O)[C@H]3[C@@]4(C)CC[C@@H](O)[C@@H](C)[C@@H]4CC[C@@]32C)/C1=C(\CCC=C(C)C)C(=O)O | – | ATCCBAA1721 | – | 8 µg/mL
c1ccc2c(-c3nc4ccccc4[nH]3)c3ccccc3cc2c1 | broth dilution | ATCC43300 MRSA | drug-resistant strain | 64 µg/mL
O=C(Nc1ccc(Cl)c(C(F)(F)F)c1)N1CCCCC1 | – | NCTC8325 | – | 30 µM
COC(=O)c1cc(-c2cccc(NC(=O)Nc3c(C)cccc3C)c2)on1 | broth dilution | ATCC29213 | – | > 64 µg/mL
CC1C(=NOCc2cc(-c3ccc(Cl)cc3)no2)CC(c2ccccc2)OC1c1ccccc1 (stereo not shown) | broth dilution | MTCC96 | 24 h | 25 µg/mL
Cc1cccc2nc(-c3ccc([N+](=O)[O-])o3)[nH]c12 | broth dilution | ATCC700699 MRSA | drug-resistant strain | 2 µg/mL
CCCCCC/C=C\CCCCCCCCCC(=O)NP(=O)(O)O | – | ATCC33591 MRSA | drug-resistant strain | 200 µg/mL
COC(=O)c1cc(-c2cccc(NC(=O)NCc3ccccc3)c2)on1 | broth dilution | ATCC29213 | – | > 64 µg/mL
